According to ChEMBL document CHEMBL4130564, “Indolylalkyltriphenylphosphonium Analogues Are Membrane-Depolarizing Mycobactericidal Agents” (ACS Med Chem Lett, 2017):
pIC50: −log10 of the molar value. The source made the active and inactive calls. The rule behind the calls is not given here.

What was measured:
[1] = tested on: Mycobacterium tuberculosis; experiment: Antibacterial activity against Mycobacterium bovis BCG ATCC 35734 after 5 days by broth dilution method; format: functional; conditions: BCG str. ATCC 35743, 120 h
How it was run: (§1)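 Broth dilution; growth read by turbidity; MIC50 and MIC90 are the concentrations reducing growth by 50% and 90% relative to untreated controls; average of two or more separate determinations.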

[2] = tested on: Mycobacterium tuberculosis; experiment: Bactericidal activity against Mycobacterium bovis BCG ATCC 35734 assessed as increase in propidium iodide uptake at 4 uM after 1 to 5 days by flow cytometry; format: functional, organism-based; conditions: BCG str. ATCC 35743
[3] = tested on: Mycobacterium tuberculosis; experiment: Bactericidal activity against Mycobacterium bovis BCG ATCC 35734 assessed as reduction in colony forming units at 4 uM after 1 to 5 days by time kill assay; format: functional, organism-based; conditions: BCG str. ATCC 35743
[4] = tested on: Mycobacterium tuberculosis; experiment: Bactericidal activity against Mycobacterium bovis BCG ATCC 35734 assessed as reduction in colony forming units at 1.6 uM after 1 to 5 days by time kill assay; format: functional, organism-based; conditions: BCG str. ATCC 35743
[5] = tested on: Mycobacterium tuberculosis; experiment: Bactericidal activity against Mycobacterium bovis BCG ATCC 35734 assessed as increase in propidium iodide uptake at 1.6 uM after 1 to 5 days by flow cytometry; format: functional, organism-based; conditions: BCG str. ATCC 35743
[6] = tested on: Mycobacterium tuberculosis; experiment: Bactericidal activity against Mycobacterium bovis BCG ATCC 35734 assessed as reduction in membrane potential by measuring red to green fluorescent ratio at 24 uM measured at 20 mins to 3 hrs by DiOC2-dye based fluorescence assay; format: functional, organism-based; conditions: BCG str. ATCC 35743
[7] = tested on: Mycobacterium tuberculosis; experiment: Bactericidal activity against Mycobacterium bovis BCG ATCC 35734 assessed as suppression of reductive capacity by measuring decrease in formazan formation after 0.5 to 1 hr by MTT reduction assay; format: functional, organism-based; conditions: BCG str. ATCC 35743
How it was run: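 BCG cultures exposed to 0.2–100 μM for 30 min and 1 h, then MTT added; formazan production read at 595 nm against drug-free basal absorbance; CCCP 100 μM reference; representative of two independent experiments.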

[8] = tested on: Mycobacterium tuberculosis; experiment: Antibacterial activity against Mycobacterium tuberculosis H37Rv ATCC 27294 after 7 days by broth dilution method; format: functional; conditions: H37Rv ATCC 27294, 168 h; how it was run: as §1
Vero C1008 = experiment: Cytotoxicity against African green monkey Vero E6 cells assessed as reduction in cell viability after 48 hrs by cell titre 96 aqueous one solution-based assay; conditions: Chlorocebus sabaeus, Vero C1008, 48 h
How it was run: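 Vero cell viability was compared with untreated control cells. IC50 was taken as the concentration giving 50% loss of viability, averaged over two or more separate determinations.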

[9] = Hemolytic activity against human RBC after 1 hr; format: ADME, cell-based, Erythrocyte; conditions: human red blood cells (erythrocytes)
How it was run: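 Human red blood cells were exposed to compound, and lysis was scaled against Triton X-100 (2% v/v), taken as 100% hemolysis. HC50 was the concentration lysing 50% of cells, averaged over two or more separate determinations.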

Lipid bilayer [10] = experiment: Binding affinity to DMPG vesicles assessed as increase in melting transition temperature by differential scanning calorimetric analysis
How it was run: (§2)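 Compound-loaded vesicles of negatively charged dimyristoylphosphatidylglycerol, used as a bacterial membrane surrogate, were scanned by differential scanning calorimetry. The gel-to-liquid melting endotherm was read for melting temperature (Tm) and calorimetric enthalpy (ΔH).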

[11] = tested on: Mycobacterium tuberculosis; experiment: Bactericidal activity against Mycobacterium bovis BCG ATCC 35734 assessed as reduction in colony forming units after 5 days; format: functional, BCG str. ATCC 35743; conditions: for MBC: Mycobacterium tuberculosis, BCG ATCC 35734, 120 h, read-out: MBC99.9
[12] = tested on: Mycobacterium tuberculosis; experiment: Bactericidal activity against Mycobacterium bovis BCG ATCC 35734 assessed as increase in propidium iodide uptake at 6 uM after 1 to 5 days by flow cytometry; format: functional, organism-based; conditions: BCG str. ATCC 35743
[13] = tested on: Mycobacterium tuberculosis; experiment: Bactericidal activity against Mycobacterium bovis BCG ATCC 35734 assessed as reduction in colony forming units at 6 uM after 1 to 5 days by time kill assay; format: functional, organism-based; conditions: BCG str. ATCC 35743
[14] = tested on: Mycobacterium tuberculosis; experiment: Bactericidal activity against Mycobacterium bovis BCG ATCC 35734 assessed as reduction in membrane potential by measuring red to green fluorescent ratio at 12 uM measured at 20 mins to 3 hrs by DiOC2-dye based fluorescence assay; format: functional, organism-based; conditions: BCG str. ATCC 35743
[15] = tested on: Mycobacterium tuberculosis; experiment: Bactericidal activity against Mycobacterium bovis BCG ATCC 35734 assessed as reduction in membrane potential by measuring red to green fluorescent ratio at 12 uM measured after 1 to 5 days by DiOC2-dye based fluorescence assay; format: functional, organism-based; conditions: BCG str. ATCC 35743
How it was run: (§3)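 Membrane potential in treated BCG cultures tracked as DiOC2 red/green fluorescence ratio over extended exposure of 1, 3 and 5 days.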

[16] = tested on: Mycobacterium tuberculosis; experiment: Bactericidal activity against Mycobacterium bovis BCG ATCC 35734 assessed as cell elongation at 12 uM after 1 to 5 days by acid-fast staining-based light microscopy; format: functional, organism-based; conditions: BCG str. ATCC 35743
[17] = tested on: Mycobacterium tuberculosis; experiment: Bactericidal activity against Mycobacterium bovis BCG ATCC 35734 assessed as reduction in oxygen consumption at 15 times MIC90 after 1 hr by methylene blue-based assay; format: functional, organism-based; conditions: BCG str. ATCC 35743
[18] = tested on: Mycobacterium tuberculosis; experiment: Bactericidal activity against Mycobacterium bovis BCG ATCC 35734 assessed as reduction in oxygen consumption at 5 times MIC90 after 1 hr by methylene blue-based assay; format: functional, organism-based; conditions: BCG str. ATCC 35743
[19] = tested on: Mycobacterium tuberculosis; experiment: Bactericidal activity Mycobacterium bovis BCG ATCC 35734 assesses as cell death at 15 times MIC90 after 1 hr in presence of methylene blue; format: functional, organism-based; conditions: BCG str. ATCC 35743
[20] = tested on: Mycobacterium tuberculosis; experiment: Bactericidal activity against Mycobacterium bovis BCG ATCC 35734 assessed as reduction in oxygen consumption at 10 times MIC90 after 1 hr by methylene blue-based assay; format: functional, organism-based; conditions: BCG str. ATCC 35743
[21] = tested on: Mycobacterium tuberculosis; experiment: Bactericidal activity against Mycobacterium bovis BCG ATCC 35734 assessed as reduction in membrane potential by measuring red to green fluorescent ratio at 0.08 uM measured at 20 mins to 3 hrs by DiOC2-dye based fluorescence assay; format: functional, organism-based; conditions: BCG str. ATCC 35743
Lipid bilayer [22] = experiment: Binding affinity to DMPG vesicles assessed as change in enthalpy at 2 mM by differential scanning calorimetric analysis (reference value: -20.63 kJ/mol); how it was run: as §2
Lipid bilayer [23] = experiment: Binding affinity to DMPG vesicles assessed as melting transition temperature by differential scanning calorimetric analysis (reference value: 21.09 to 23.28 degC)
[24] = tested on: Mycobacterium tuberculosis; experiment: Bactericidal activity against Mycobacterium bovis BCG ATCC 35734 assessed as reduction in membrane potential by measuring red to green fluorescent ratio at 24 uM measured after 1 to 5 days by DiOC2-dye based fluorescence assay; format: functional, organism-based; conditions: BCG str. ATCC 35743; how it was run: as §3
[25] = tested on: Mycobacterium tuberculosis; experiment: Bactericidal activity against Mycobacterium bovis BCG ATCC 35734 assessed as cell elongation at 24 uM after 1 to 5 days by acid-fast staining-based light microscopy; format: functional, organism-based; conditions: BCG str. ATCC 35743
[26] = tested on: Mycobacterium bovis BCG str. ATCC 35743; experiment: Inhibition of NDH2 in Mycobacterium bovis BCG ATCC 35734 assessed as reduction in oxygen consumption at 80 uM after 1 hr by methylene blue-based assay
How it was run: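 Mid-log M. bovis BCG cultures in 7H9 medium were exposed to compound, then methylene blue was added (0.001%) and the tubes were incubated oxygen-free at 37 °C for […]. Oxygen use was read as methylene blue decolorization. Controls were medium-only tubes and drug-free culture.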

SMILES	MIC50 [1] [µM]	MIC90 [1] [µM]	further results
Fc1cccc2c1ccn2CCCCC[P+](c1ccccc1)(c1ccccc1)c1ccccc1	3	5	–
O=[N+]([O-])c1ccc2c(ccn2CCC[P+](c2ccccc2)(c2ccccc2)c2ccccc2)c1	9	12	–
COc1ccc2ccn(CCC[P+](c3ccccc3)(c3ccccc3)c3ccccc3)c2c1	7	15	–
CCCCCCCCn1cc(CN2CCC3(CCc4ccccc43)CC2)c2ccc(OC)cc21	–	–	Activity [2]: Active; Activity [3]: Active
Fc1ccc2ccn(CCCCC[P+](c3ccccc3)(c3ccccc3)c3ccccc3)c2c1	3	5	–
NNC(=O)c1ccncc1	–	–	Activity [4]: Active; Activity [5]: inactive
CCCCC[P+](c1ccccc1)(c1ccccc1)c1ccccc1	28	> 50	Activity [6]: inactive; Activity [7]: inactive
COc1ccc2c(ccn2CCC[P+](c2ccccc2)(c2ccccc2)c2ccccc2)c1	10	23	–
COc1cccc2ccn(CCCCC[P+](c3ccccc3)(c3ccccc3)c3ccccc3)c12.[I-]	2	3	MIC50 [8]: 2 µM; MIC90 [8]: 6 µM; pIC50 (Vero C1008): 4.74; HC50 at 1 h [9]: > 300 µM; ΔTm (Lipid bilayer [10]): 1 °C; MBC99 [11]: 3 µM; MBC [11]: 6 µM; Activity [12]: Active; Activity [13]: Active; Activity [14]: Active; Activity [15]: Active; Activity [16]: Active; Activity [7]: Dose-dependent effect; Activity [17]: Active; Activity [18]: inactive; Activity [19]: Toxic; Activity [20]: Active
O=[N+]([O-])c1ccc2c(ccn2CCCCC[P+](c2ccccc2)(c2ccccc2)c2ccccc2)c1	3	5	–
COc1ccc2c(ccn2CCCCC[P+](c2ccccc2)(c2ccccc2)c2ccccc2)c1	5	10	–
COc1cccc2ccn(CCC[P+](c3ccccc3)(c3ccccc3)c3ccccc3)c12.[I-]	4	6	MIC50 [8]: 6 µM; MIC90 [8]: 20 µM; pIC50 (Vero C1008): 4.47; HC50 at 1 h [9]: > 300 µM; MBC99 [11]: 13 µM; MBC [11]: 25 µM
CO[C@H]1/C=C/O[C@@]2(C)Oc3c(C)c(O)c4c(O)c(c(/C=N/N5CCN(C)CC5)c(O)c4c3C2=O)NC(=O)/C(C)=C\C=C\[C@H](C)[C@H](O)[C@@H](C)[C@@H](O)[C@@H](C)[C@H](OC(C)=O)[C@@H]1C	–	–	Activity [21]: inactive
Fc1cccc2ccn(CCC[P+](c3ccccc3)(c3ccccc3)c3ccccc3)c12	5	12	–
CCC[P+](c1ccccc1)(c1ccccc1)c1ccccc1	> 50	> 50	deltaH (Lipid bilayer [22]): -11.5 kJ/mol; Tm (Lipid bilayer [23]): 21.1 to 23.2 °C
O=[N+]([O-])c1ccc2ccn(CCC[P+](c3ccccc3)(c3ccccc3)c3ccccc3)c2c1	7	13	–
O=[N+]([O-])c1cccc2c1ccn2CCC[P+](c1ccccc1)(c1ccccc1)c1ccccc1.[I-]	5	9	MIC50 [8]: 22 µM; MIC90 [8]: 45 µM; pIC50 (Vero C1008): < 4.00; HC50 at 1 h [9]: 230 µM; MBC99 [11]: 25 µM; MBC [11]: 50 µM
O=[N+]([O-])c1cccc2ccn(CCCCC[P+](c3ccccc3)(c3ccccc3)c3ccccc3)c12	1	2	–

SMILES	MIC50 [1] [µM]	MIC90 [1] [µM]	further results
CCCCCn1ccc2cccc(OC)c21	> 50	> 50	Activity [6]: inactive; Activity [7]: inactive
CCCCCCCCCC[P+](c1ccccc1)(c1ccccc1)c1ccccc1	3.9	6	–
O=[N+]([O-])c1cccc2c1ccn2CCCCC[P+](c1ccccc1)(c1ccccc1)c1ccccc1.[I-]	2	3	MIC50 [8]: 4 µM; MIC90 [8]: 6 µM; pIC50 (Vero C1008): 4.44; HC50 at 1 h [9]: 196 µM; ΔTm (Lipid bilayer [10]): 1 °C; MBC99 [11]: 3 µM; MBC [11]: 6 µM; Activity [12]: Active; Activity [13]: Active; Activity [6]: Active; Activity [24]: Active; Activity [25]: Active; Activity [7]: Dose-dependent effect; Activity [17]: Active; Activity [18]: inactive; Activity [19]: Toxic; Activity [20]: Active
O=[N+]([O-])c1ccc2ccn(CCCCC[P+](c3ccccc3)(c3ccccc3)c3ccccc3)c2c1	3	4	–
Fc1ccc2c(ccn2CCCCC[P+](c2ccccc2)(c2ccccc2)c2ccccc2)c1	3	5	–
O=[N+]([O-])c1cccc2ccn(CCC[P+](c3ccccc3)(c3ccccc3)c3ccccc3)c12	2	4	–
COc1cccc2c1ccn2CCC[P+](c1ccccc1)(c1ccccc1)c1ccccc1	6	11	–
Fc1ccc2c(ccn2CCC[P+](c2ccccc2)(c2ccccc2)c2ccccc2)c1	8	17	–
Fc1cccc2c1ccn2CCC[P+](c1ccccc1)(c1ccccc1)c1ccccc1	6	12	–
c1ccc([P+](CCCCCn2ccc3ccccc32)(c2ccccc2)c2ccccc2)cc1	4.3	6.3	–
COc1cccc2c1ccn2CCCCC[P+](c1ccccc1)(c1ccccc1)c1ccccc1	3	5	–
c1ccc(CCCCCC[P+](c2ccccc2)(c2ccccc2)c2ccccc2)cc1	5.2	11.6	–
Fc1cccc2ccn(CCCCC[P+](c3ccccc3)(c3ccccc3)c3ccccc3)c12	3	6	–
CCCn1ccc2cc(F)ccc21	> 50	> 50	deltaH (Lipid bilayer [22]): -19.9 kJ/mol; Tm (Lipid bilayer [23]): 20.1 °C
COc1ccc2ccn(CCCCC[P+](c3ccccc3)(c3ccccc3)c3ccccc3)c2c1	4	8	–
Fc1ccc2ccn(CCC[P+](c3ccccc3)(c3ccccc3)c3ccccc3)c2c1	6	12	–
CSc1ccc2c(c1)N(CCC1CCCCN1C)c1ccccc1S2 (configuration not stated)	–	–	inhibition [26]: Active
